The source made the active and inactive calls. The rule behind the calls is not given here. Starred links: 1 amine or outer side, 2 acyl side, 3 side chain; linkers in the order of their positions; H or OH if unused. Residues, ends and D or L forms follow the SMILES beside them. *: point of attachment. X2 = O=C(CCCC[C@@H]1SC[C@@H]2NC(=O)N[C@@H]21)NCCCOCCOCCOCCCN*; X71 = O=C(O)[C@@H](CC(=O)*)SCc1cccc(C(F)(F)F)c1; X72 = O=C(O)[C@@H](CC(=O)*)SCc1cccc2ccccc12; X74 = O=C(O)[C@@H](CC(=O)*)SCc1ccc(Cl)cc1Cl; X1 = O=C(O)[C@H](CC(=O)*)Sc1ccc2ccccc2c1; X70 = O=C(O)[C@H](CC(=O)*)Sc1cccc(Cl)c1; X73 = O=C(O)[C@H](CC(=O)*)SCc1ccccc1Cl; X9 = O=C(O)C(CC(=O)*)Sc1ccc2ccccc2c1; Suc = O=C(CCC(=O)[*:2])[*:1]; Bz = O=C(c1ccccc1)*
Tests used:
[1] = target: T1, NAD-dependent protein deacylase sirtuin-5, mitochondrial (Homo sapiens, UniProt Q9NXA8); experiment: Inhibition of human recombinant N-terminal Strep2-tagged SIRT5 expressed in Escherichia coli BL21 (DE3) using Abz-GVLK(glutaryl)AY(NO2)GV-NH2 as substrate in presence of NAD+ by fluorescence assay
Target sequence in this assay (Q9NXA8 whole entry): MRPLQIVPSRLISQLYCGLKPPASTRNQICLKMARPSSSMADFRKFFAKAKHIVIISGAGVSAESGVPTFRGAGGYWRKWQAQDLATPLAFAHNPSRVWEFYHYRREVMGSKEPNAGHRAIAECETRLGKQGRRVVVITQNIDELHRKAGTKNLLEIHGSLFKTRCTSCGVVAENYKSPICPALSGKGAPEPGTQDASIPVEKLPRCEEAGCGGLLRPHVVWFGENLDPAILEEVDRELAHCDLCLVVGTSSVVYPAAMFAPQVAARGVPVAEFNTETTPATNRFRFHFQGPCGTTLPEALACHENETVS

[2] = target: T1, NAD-dependent protein deacylase sirtuin-5, mitochondrial; experiment: Binding affinity to human N-terminal biotinylated SIRT5 assessed as dissociation rate constant by surface plasmon resonance spectroscopy
Outline: (§1)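 Surface plasmon resonance: N-terminally biotinylated Sirt5 (biotinylated via Trypsiligase) immobilized on a streptavidin-coated sensor chip at about 1800 RU. Biotinylated ligand injected at 50 nM in PBS (4 mM KH2PO4, 16 mM Na2HPO4, 115 mM NaCl, pH 7.4). Kinetic constants and affinity obtained by fitting to a 1:1 Langmuir binding model.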
Target sequence in this assay (Q9NXA8 37-310 limits assumed): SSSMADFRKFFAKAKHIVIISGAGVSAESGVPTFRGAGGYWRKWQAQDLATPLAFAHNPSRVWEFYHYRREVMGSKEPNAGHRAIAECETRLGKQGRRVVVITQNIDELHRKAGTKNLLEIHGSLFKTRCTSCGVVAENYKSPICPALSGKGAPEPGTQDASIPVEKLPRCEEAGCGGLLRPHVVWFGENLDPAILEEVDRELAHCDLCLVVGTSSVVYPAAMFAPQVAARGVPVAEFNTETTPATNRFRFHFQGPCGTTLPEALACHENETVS

[3] = target: T1, NAD-dependent protein deacylase sirtuin-5, mitochondrial; experiment: Binding affinity to human N-terminal biotinylated SIRT5 by surface plasmon resonance spectroscopy; outline: as §1
Target sequence in this assay (Q9NXA8 whole entry): as the sequence (Q9NXA8 whole entry) above

[4] = target: T1, NAD-dependent protein deacylase sirtuin-5, mitochondrial; experiment: Binding affinity to human recombinant N-terminal strep2-tagged SIRT5 expressed in Escherichia coli BL21 (DE3) at 100 uM by SDS-PAGE/LC-MS based pull down assay
Outline: (§2)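 Streptavidin agarose (0.5 ml bed volume) loaded with biotinylated inhibitor (100 µM in PBS) for 30 min, then washed with PBST. Bound protein eluted with 200 mM NaOH; eluates analysed by SDS-PAGE and LC-MS.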
Target sequence in this assay (Q9NXA8 37-310 limits assumed): as the sequence (Q9NXA8 37-310 limits assumed) above

[5] = target: T2, NAD-dependent protein deacetylase sirtuin-2 (Homo sapiens) (UniProt Q8IXJ6); experiment: Binding affinity to human recombinant N-terminal strep2-tagged SIRT2 (43 to 356 residues) expressed in Escherichia coli BL21 (DE3) at 100 uM by SDS-PAGE/LC-MS based pull down assay; outline: as §2
T2 sequence (whole entry): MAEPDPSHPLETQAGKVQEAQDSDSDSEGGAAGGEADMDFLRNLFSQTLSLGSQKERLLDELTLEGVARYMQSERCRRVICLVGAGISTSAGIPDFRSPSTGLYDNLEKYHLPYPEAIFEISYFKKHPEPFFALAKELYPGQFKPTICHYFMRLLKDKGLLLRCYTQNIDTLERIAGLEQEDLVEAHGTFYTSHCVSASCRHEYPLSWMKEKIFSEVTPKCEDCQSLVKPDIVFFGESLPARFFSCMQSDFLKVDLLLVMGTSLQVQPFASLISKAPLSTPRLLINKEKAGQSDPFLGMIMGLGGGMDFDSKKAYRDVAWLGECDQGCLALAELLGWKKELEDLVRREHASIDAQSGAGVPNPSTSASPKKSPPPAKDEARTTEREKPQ

[6] = target: T3, NAD-dependent protein deacetylase sirtuin-3, mitochondrial (Homo sapiens) (UniProt Q9NTG7); experiment: Binding affinity to human recombinant N-terminal strep2-tagged SIRT3 (114 to 380 residues) expressed in Escherichia coli BL21 (DE3) at 100 uM by SDS-PAGE/LC-MS based pull down assay; outline: as §2
T3 sequence (whole entry): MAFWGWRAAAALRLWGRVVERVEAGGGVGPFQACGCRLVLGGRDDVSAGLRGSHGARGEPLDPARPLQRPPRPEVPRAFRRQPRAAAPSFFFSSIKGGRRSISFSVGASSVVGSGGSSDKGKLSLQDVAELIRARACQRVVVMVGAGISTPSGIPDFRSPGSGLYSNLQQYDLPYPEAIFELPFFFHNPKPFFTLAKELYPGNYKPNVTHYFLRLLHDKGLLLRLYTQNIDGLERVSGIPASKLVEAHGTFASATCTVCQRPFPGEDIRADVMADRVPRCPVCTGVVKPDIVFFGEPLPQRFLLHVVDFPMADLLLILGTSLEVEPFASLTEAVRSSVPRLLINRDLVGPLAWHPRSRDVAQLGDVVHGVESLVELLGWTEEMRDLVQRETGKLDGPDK

[7] = target: T1, NAD-dependent protein deacylase sirtuin-5, mitochondrial; experiment: Competitive inhibition of human recombinant N-terminal Strep2-tagged SIRT5 expressed in Escherichia coli BL21 (DE3) using Abz-GVLK(glutaryl)AY(NO2)GV-NH2 as substrate in presence of NAD+ by fluorescence assay
Outline: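 Continuous trypsin-coupled fluorescence assay at 37°C: 10 nM SIRT5, 500 µM NAD+, 500 nM trypsin, 5% DMSO, 0.025-5 µM substrate, 0.01-20 µM inhibitor. Buffer: 20 mM Tris, 150 mM NaCl, 5 mM MgCl2, pH 7.8. Excitation 320 nm, emission 420 nm. Measured in duplicate; IC50 determined at 0.03 µM substrate by log(inhibitor) vs normalized response fit.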
Target sequence in this assay (Q9NXA8 whole entry): as the sequence (Q9NXA8 whole entry) above

SMILES	IC50 [1]	also measured
CC(C)C[C@H](NC(=O)[C@@H](NC(=O)CNC(=O)c1ccccc1)C(C)C)C(=O)N[C@@H](CCCCNC(=O)C[C@H](Sc1cccc(Cl)c1)C(=O)O)C(=O)N[C@@H](CCC(=O)O)C(=O)N[C@@H](Cc1ccc(O)cc1)C(=O)NCC(=O)N[C@H](C(N)=O)C(C)C (Bz-GVLK(X70)EYGV-NH2)	0.12 µM	–
CC(C)C[C@H](NC(=O)[C@@H](NC(=O)CNC(=O)c1ccccc1)C(C)C)C(=O)N[C@@H](CCCCNC(=O)C[C@@H](SCc1cccc(C(F)(F)F)c1)C(=O)O)C(=O)N[C@@H](CCC(=O)O)C(=O)N[C@@H](Cc1ccc(O)cc1)C(=O)NCC(=O)N[C@H](C(N)=O)C(C)C (Bz-GVLK(X71)EYGV-NH2)	1.15 µM	–
CC(C)C[C@H](NC(=O)[C@@H](NC(=O)CNC(=O)c1ccccc1)C(C)C)C(=O)N[C@@H](CCCCNC(=O)C[C@@H](SCc1cccc2ccccc12)C(=O)O)C(=O)N[C@@H](CCC(=O)O)C(=O)N[C@@H](Cc1ccc(O)cc1)C(=O)NCC(=O)N[C@H](C(N)=O)C(C)C (Bz-GVLK(X72)EYGV-NH2)	0.207 µM	–
CC(C)C[C@H](NC(=O)[C@@H](NC(=O)CNC(=O)c1ccccc1)C(C)C)C(=O)N[C@@H](CCCCNC(=O)C[C@H](SCc1ccccc1Cl)C(=O)O)C(=O)N[C@@H](CCC(=O)O)C(=O)N[C@@H](Cc1ccc(O)cc1)C(=O)NCC(=O)N[C@H](C(N)=O)C(C)C (Bz-GVLK(X73)EYGV-NH2)	0.533 µM	–
CC(C)C[C@H](NC(=O)[C@@H](NC(=O)CNC(=O)c1ccccc1)C(C)C)C(=O)N[C@@H](CCCCNC(=O)C[C@@H](SCc1ccc(Cl)cc1Cl)C(=O)O)C(=O)N[C@@H](CCC(=O)O)C(=O)N[C@@H](Cc1ccc(O)cc1)C(=O)NCC(=O)N[C@H](C(N)=O)C(C)C (Bz-GVLK(X74)EYGV-NH2)	0.432 µM	–
CC(C)C[C@H](NC(=O)[C@@H](NC(=O)CNC(=O)CCC(=O)NCCCOCCOCCOCCCNC(=O)CCCC[C@@H]1SC[C@@H]2NC(=O)N[C@@H]21)C(C)C)C(=O)N[C@@H](CCCCNC(=O)C[C@H](Sc1ccc2ccccc2c1)C(=O)O)C(=O)N[C@@H](CCC(=O)O)C(=O)N[C@@H](Cc1ccc(O)cc1)C(=O)NCC(=O)N[C@H](C(N)=O)C(C)C ({X2-Suc}-GVLK(X1)EYGV-NH2)	0.0191 µM	koff [2]: 0.00015 s⁻¹; Kd [3]: 0.00012 µM; Activity [4]: Active; Activity [5]: inactive; Activity [6]: inactive; Ki [7]: 0.0136 µM
CC(C)C[C@H](NC(=O)[C@@H](NC(=O)CNC(=O)CCC(=O)NCCCOCCOCCOCCCNC(=O)CCCC[C@@H]1SC[C@@H]2NC(=O)N[C@@H]21)C(C)C)C(=O)N[C@@H](CCCCNC(=O)CC(Sc1ccc2ccccc2c1)C(=O)O)C(=O)N[C@@H](CCC(=O)O)C(=O)N[C@@H](Cc1ccc(O)cc1)C(=O)NCC(=O)N[C@H](C(N)=O)C(C)C (some centres undefined) ({X2-Suc}-GVLK(X9)EYGV-NH2)	0.0911 µM	Ki [7]: 0.0832 µM

Source: ChEMBL document CHEMBL4033793, “Potent and Selective Inhibitors of Human Sirtuin 5” (J Med Chem, 2018)
